VLA-4 inh – inhibition in a human VLA-4 binding assay. VLA-4 expressing cells, ligand binding flow cytometry. P13612. inhibition, % (about 7 µM as worked out from the volumes in the protocol). hit rate 0.2% among 330,000; in the data active = inhibition above about 50%
CHT inh – inhibitors of human choline transporter CHT. Q9GZV3. CHT-expressing cells, membrane potential dye, choline response; hits give low values. B-score at 10 µM. hit rate 0.86% among 310,000;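 active = B-score over 3 SD under the library average, and starting fluorescence ratio not unusually high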;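 also: choline stimulus applied at its EC90 after an EC20 pre-addition; B-score computed on integrated fluorescence ratio after choline addition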
T cell HTS – T cell immune modulation candidate; response (vesicle binding), % at 7 µM; hit rate 0.068% among 330,000; 2C CD8+ T cell-vesicle binding, flow cytometry; hits give low values;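 active = response, share of CD8 T cells binding vesicles, and their 90th percentile fluorescence all below set limits, cut at about 80% in these data, passing the limit was not always enough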;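 also: values below 100% mean blocked vesicle binding to the CD8+ T cells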
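Material: 2C TCR transgenic mouse naive CD8+ T cells, MACS-purified. Also added: QL9-charged Drosophila Ld/ICAM-1/B7-1 vesicles. Timing: binding 1.5 h at 37 °C. Measured by: high-throughput flow cytometry with anti-B7-1 and anti-CD8 staining. Read-out: percent CD8+ FL2 mean versus row control. Controls: Unloaded micro-vesicles (low), QL9 vesicles with 0.7% DMSO (high).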
CHT allo act – allosteric activators of human choline transporter CHT; Q9GZV3; CHT-expressing cells, membrane potential dye, choline EC20; hits give high values; LV-AA mutant CHT in HEK293 cells; B-score at 10 µM; hit rate 0.49% among 310,000;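 active = initial fluorescence not abnormally high and integrated response B-score, plate-corrected, over 3 SD above library mean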
CHT inh conf – confirmation of human choline transporter CHT inhibitors; shares compounds with CHT inh; CHT-expressing cells, choline membrane potential dye; LV-to-AA substituted CHT, HEK293 cells; CHT activity remaining % of control (hits give low values), % at 10 µM; hit rate 70% among 2,400;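 active = choline transporter activity left, mean of duplicates at 10 µM, below buffer-only control mean minus 3 SD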;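 also: depolarization triggered by choline at its EC90 following an EC20 pre-addition; 0% = hemicholinium-3 full block and 100% = buffer-only control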
HEK293 MPD ctr – CHT inhibitor counter-screen hit in parental HEK293 cells. shares compounds with CHT inh. membrane potential dye, choline response; active = decrease or increase beyond buffer ±3SD. membrane potential ratio readout (active if shifted either direction beyond buffer ±3SD; no single direction) at 10 µM. hit rate 4% among 2,400;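 also: parental cells lack the transporter so any hit is non-specific; ratio is peak minus trough fluorescence over baseline after EC90 choline challenge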
An asterisk follows results filed as active. Rows were chosen to be rich in hits. Some 1.5% of all compounds tested hit in one or more screens of this group.

Results for CC(C)(C)OC(=O)N1CSC[C@H]1C(=O)NC[C@H](CC(=O)O)c1ccc(Cl)cc1 ?
VLA-4 inh: -8; CHT inh: inactive; T cell HTS: 0; CHT allo act: inactive

Results for O=C(Nc1ccccc1N1CCCC1)c1ccc([N+](=O)[O-])o1 ?
VLA-4 inh: -4; CHT inh: inactive; T cell HTS: 216; CHT allo act: inactive

Results for COc1ccc(C(=O)NC(C)Cc2cnccn2)cc1OC1CCN(C(C)C)CC1 (centres undefined) ?
VLA-4 inh: 9; CHT inh: -7*; T cell HTS: 214; CHT allo act: inactive; CHT inh conf: 28%*; HEK293 MPD ctr: inactive

How did Cc1cc(OCC(=O)NCC2CCC(C(=O)O)CC2)c2c(C)c(C)c(=O)oc2c1 (centres undefined) do in these assays?
VLA-4 inh: 1; CHT inh: inactive; T cell HTS: 301; CHT allo act: inactive

How did CCC1CCCCN1CCCNC(=O)c1ccc2c(c1)c(C)c(C)n2C (centres undefined) do in these assays?
VLA-4 inh: 2; CHT inh: -5.7*; T cell HTS: 303; CHT allo act: inactive; CHT inh conf: 35%*; HEK293 MPD ctr: inactive

How did COc1cc(OC)c2c(-c3ccccc3)cc(=O)oc2c1C(CCN1CCCCC1)c1ccc(N(C)C)cc1 (centres undefined) do in these assays?
VLA-4 inh: -2; CHT inh: -5.9*; T cell HTS: 130; CHT allo act: inactive; CHT inh conf: 29%*; HEK293 MPD ctr: inactive

Results for CCOC(=O)N1CCN(C(=O)C(c2ccccc2)c2ccccc2)CC1 ?
VLA-4 inh: -6; CHT inh: -6.5*; T cell HTS: 657; CHT allo act: inactive; CHT inh conf: inactive; HEK293 MPD ctr: -11*

How did COc1ccccc1C(c1c(O)nc(SC)[nH]c1=O)c1c(O)nc(SC)[nH]c1=O do in these assays?
VLA-4 inh: 24; CHT inh: inactive; T cell HTS: 153; CHT allo act: inactive; CHT inh conf: inactive; HEK293 MPD ctr: inactive

How did CCOC(=O)c1c(-c2ccc(F)cc2)csc1NC(=O)CCN1C(=O)c2ccccc2C1=O do in these assays?
VLA-4 inh: 11; CHT inh: inactive; T cell HTS: 492; CHT allo act: inactive

Results for CC1CCN(CCNC(=O)C2CCCN(S(=O)(=O)c3cccc4nsnc34)C2)CC1 (centres undefined) ?
VLA-4 inh: -2; CHT inh: -8.1*; T cell HTS: 269; CHT allo act: inactive; CHT inh conf: 18%*; HEK293 MPD ctr: inactive

Results for O=C(N/N=C/c1ccc2c(c1)OCO2)C(=O)Nc1cccc(Cl)c1 ?
VLA-4 inh: 11; CHT inh: inactive; T cell HTS: 236; CHT allo act: inactive

Results for O=C1c2cccc3c(Nc4ccccc4Cl)c([N+](=O)[O-])cc(c23)C(=O)N1CCO ?
VLA-4 inh: -2; CHT inh: -5.5*; T cell HTS: 619; CHT allo act: inactive; CHT inh conf: 71%*; HEK293 MPD ctr: inactive

Results for Cc1ccc(S(=O)(=O)N2CCC(C(=O)N3CC(C)OC(C)C3)CC2)cc1 (centres undefined) ?
VLA-4 inh: 11; CHT inh: inactive; T cell HTS: 473; CHT allo act: inactive

Results for CC#CCN(CC#CC)S(=O)(=O)c1ccc(-n2cnnn2)c(OC)c1 ?
VLA-4 inh: 1; CHT inh: -6.8*; T cell HTS: 395; CHT allo act: inactive; CHT inh conf: 59%*; HEK293 MPD ctr: inactive

Results for COc1ccc(-c2cc(C(=O)O)c3c(C)nn(-c4ccccn4)c3n2)cc1 ?
VLA-4 inh: 5; CHT inh: inactive; T cell HTS: 304; CHT allo act: inactive

Results for CCOC(=O)c1ccc2c(c1)n(CCO)c(C)[n+]2CC ?
VLA-4 inh: -8; CHT inh: inactive; T cell HTS: 579; CHT allo act: inactive

Results for COc1cc(C2Nc3ccc4ncccc4c3C3=C2C(=O)CCC3)ccc1O (centres undefined) ?
VLA-4 inh: -1; CHT inh: -6.2*; T cell HTS: 252; CHT allo act: inactive; CHT inh conf: inactive; HEK293 MPD ctr: inactive

Results for O=[N+]([O-])c1ccc(NNC(=S)Nc2ccc(F)cc2)cc1 ?
VLA-4 inh: -20; CHT inh: -6.9*; T cell HTS: 304; CHT allo act: inactive; CHT inh conf: inactive; HEK293 MPD ctr: inactive

How did CCOC(=O)c1nc(S(C)(=O)=O)ncc1Cl do in these assays?
VLA-4 inh: 20; CHT inh: -6.3*; T cell HTS: 206; CHT allo act: inactive; CHT inh conf: 47%*; HEK293 MPD ctr: inactive

What do the screens show for `CC(C)NS(=O)(=O)c1ccc(CCC(=O)N2CCc3ccccc3C2)cc1`?
VLA-4 inh: 1; CHT inh: -5.1*; T cell HTS: 121; CHT allo act: inactive; CHT inh conf: 46%*; HEK293 MPD ctr: inactive

How did Cc1cc(N=Nc2ccccc2)c(NCC(O)C(O)C(O)CO)cc1C (centres undefined) do in these assays?
VLA-4 inh: -4; CHT inh: -11*; T cell HTS: 297; CHT allo act: inactive; CHT inh conf: 30%*; HEK293 MPD ctr: inactive

How did CC(C)C(NC(=O)c1ccccc1Cl)C(=O)OCc1nc2scc(-c3ccccc3Cl)c2c(=O)[nH]1 (centres undefined) do in these assays?
VLA-4 inh: 11; CHT inh: -5.1*; T cell HTS: 380; CHT allo act: inactive; CHT inh conf: inactive; HEK293 MPD ctr: inactive

What do the screens show for `COc1ccc(C2CC3(CC(C)(C)NC(=S)N3)Oc3cc(O)cc(C)c32)cc1` (centres undefined)?
VLA-4 inh: 18; CHT inh: inactive; T cell HTS: 108; CHT allo act: inactive

Results for C[C@H](C(=O)CC(=O)OC(C)(C)C)[C@H](O)c1ccccc1 ?
VLA-4 inh: -7; CHT inh: inactive; T cell HTS: 415; CHT allo act: inactive

Results for CSC1=NS(=O)(=O)c2c(C)nn(C)c2S1 ?
VLA-4 inh: 24; CHT inh: -8*; T cell HTS: 299; CHT allo act: inactive; CHT inh conf: 29%*; HEK293 MPD ctr: inactive

What do the screens show for `O=C1C(=O)N(CCc2c[nH]c3ccccc23)C(c2cccnc2)/C1=C(/O)c1ccccc1` (centres undefined)?
VLA-4 inh: 2; CHT inh: -6.3*; T cell HTS: 358; CHT allo act: inactive; CHT inh conf: inactive; HEK293 MPD ctr: inactive

Results for CCOC(=O)N1CCN(C(=O)c2oc3ccc(S(=O)(=O)N4CCCCCC4)cc3c2C)CC1 ?
VLA-4 inh: 4; CHT inh: -6.2*; T cell HTS: 483; CHT allo act: inactive; CHT inh conf: 67%*; HEK293 MPD ctr: inactive
